Experiment [1] relates to Imidazoleglycerol-phosphate dehydratase (His3p). Conditions: cited from earlier work.
The test system of a further experiment is yeast cells. Nature of the experiment: Cellular growth in the presence of varying concentrations of 3-AT. It is filed as cell-based, budding yeast Saccharomyces cerevisiae. Conditions: 30°C, three to five days. Put shortly:
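BY4742-background strains (MATα his3Δ1 leu2Δ0 lys2Δ0 ura3Δ0; isogenic MATa dot1Δ or hmt1Δ) made HIS+ by transformation with a 1.75 kb HIS3 fragment. GCN5 deleted with a gcn5::hisG-URA3-hisG fragment. Log-phase cells from rich medium were serially diluted, spotted onto SC –His plates containing varying 3-AT concentrations, and scored for growth.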

In another experiment the target is Hmt1p (Saccharomyces cerevisiae, UniProt P38074). The experiment in a line: Kinetic studies of Hmt1p-mediated H4 peptide methylation. The format is biochemical, budding yeast Saccharomyces cerevisiae. Conditions: peptide 0.01 to 10 μM, 3.3 μM 3H-SAM, app. 25 ng GST-Hmt1p, pH 8.0, 30°C, 3 min; Hanes/Wolffe plot; average, n ranging from 2 to 8.

This is an account of results in article PMC2791397 (Biochimica et biophysica acta, 2009).

Sequence of Hmt1p (P38074 whole entry): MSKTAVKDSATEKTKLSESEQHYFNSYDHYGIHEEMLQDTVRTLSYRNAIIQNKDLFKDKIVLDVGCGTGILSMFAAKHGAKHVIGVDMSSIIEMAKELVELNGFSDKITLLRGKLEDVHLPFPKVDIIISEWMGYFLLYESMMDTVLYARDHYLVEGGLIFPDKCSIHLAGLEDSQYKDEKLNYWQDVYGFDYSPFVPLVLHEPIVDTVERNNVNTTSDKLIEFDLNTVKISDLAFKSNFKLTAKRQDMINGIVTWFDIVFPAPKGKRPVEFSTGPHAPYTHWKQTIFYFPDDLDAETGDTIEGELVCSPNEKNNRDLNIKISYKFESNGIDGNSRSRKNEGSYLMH

In the case of `Nc1nc[nH]n1` [3-AT, 3-amino-1,2,4-triazole], in experiment [1], the “inhibition of Imidazoleglycerol-phosphate dehydratase” value is listed as “competitive inhibitor”. The “sensitivity to 3-AT, dot1 deletion” value in the experiment on yeast cells (dot1! cells, SC -His plates) is on record as “did not have an obvious effect”. Moreover, in the experiment on yeast cells (gcn5! cells, SC -His plates), the “sensitivity to 3-AT, gcn5 deletion” value is “hypersensitive”. Also, the “resistance to 3-AT, gcn5 hmt1 double knockout” value in the experiment with yeast cells (gcn5! hmt1! cells vs gcn5! strain, SC -His plates) was “significantly higher resistance to 3-AT”. In addition, the “sensitivity to 3-AT, hmt1 deletion” value with yeast cells (hmt1! cells, 20- and 40-mM 3-AT plates, SC -His) is on record as “sustain higher concentrations of 3-AT”.
On to “Ac.K8: synthetic histone H4 peptide (residues 1–18) with acetyllysine at position 8”, for which the Km with Hmt1p was 0.059 ± 0.02 µM.

For orientation: Km means the substrate concentration at which the rate is half of its maximum.
